Measured values gathered from unrelated publications.
Compare with care: the assays were run in different laboratories.

The EC50 of `CCOC(=O)C1=C(CN2CCOCC2)NC(c2nccs2)=NC1c1ccc(F)cc1Br` (centres unmarked) is reported as 0.04 µM (Hepatitis B virus; viral replication, inhibitor, qPCR; HepDES19; 72 h).
For `Nc1ncncc1-c1cn([C@@H]2O[C@](F)(CO)[C@@H](O)[C@H]2O)cn1`, the IC50 was greater than 100 µM (Severe acute respiratory syndrome coronavirus 2; viral replication, inhibitor; A549-ACE2; 24 h).
The inhibition of `COc1cnc(OC)n2nc(NS(=O)(=O)c3c(OCC(F)F)cccc3C(F)(F)F)nc12` is reported as 0% (L02; cell growth or viability, CCK-8; 0.78 µM, 72 h).
With `O=[N+]([O-])NC(=S)NN=Cc1ccc(Br)cc1` the IC50 was 1140 µM (Leishmania tropica; parasite growth; J774.A1; 72 h, intracellular, amastigote).
The IC50 of `Cc1c(O)cccc1C(=O)N[C@@H](CSc1ccccc1)[C@H](O)CN1C[C@H]2CCCC[C@H]2C[C@H]1C(=O)NC(C)(C)C` is reported as 1.91 µM (Severe acute respiratory syndrome coronavirus 2; viral replication, inhibitor; Caco-2; replicon).
With `COc1ccc(C=NNC(=S)N[N+](=O)[O-])cc1OC` the IC50 was 865 µM (Leishmania tropica; parasite growth, MTT; 72 h, promastigote).
For `CC1=NN(c2ccc(C)c(C)c2)C(=O)/C1=N\Nc1cccc(-c2cccc(C(=O)O)c2)c1O`, the IC50 was 4.55 µM (Severe acute respiratory syndrome coronavirus 2; viral replication, inhibitor; Calu-3; replicon).
With `O=[N+]([O-])NC(=S)NN=Cc1ccc(F)cc1` the IC50 was 186 µM (Leishmania tropica; parasite growth; J774.A1; 72 h, intracellular, amastigote).
`COc1nc(N)ncc1-c1cn([C@@H]2O[C@](F)(CO[P@@](=O)(N[C@@H](C)C(=O)OC(C)C)Oc3ccccc3)[C@@H](OC(=O)C(C)C)[C@H]2OC(=O)C(C)C)cn1` has an IC50 of 12.5 µM (Severe acute respiratory syndrome coronavirus 2; viral replication, inhibitor; A549-ACE2; 24 h).
The IC50 of `Cc1ccc(NC(=O)C2(c3ccc4c(c3)OC(F)(F)O4)CC2)nc1-c1cccc(C(=O)O)c1` is reported as 0.458 µM (Severe acute respiratory syndrome coronavirus 2; viral replication, inhibitor; Calu-3; replicon).
`COc1ncc(-c2cn([C@@H]3O[C@](F)(CO)[C@@H](O)[C@H]3O)cn2)c(N)n1` gave an IC50 of greater than 100 µM (Severe acute respiratory syndrome coronavirus 2; viral replication, inhibitor; A549-ACE2; 24 h).
For `O=c1[nH]c2ccccc2n1C1CCN(CCCC(c2ccc(F)cc2)c2ccc(F)cc2)CC1`, the IC50 was 2.14 µM (Severe acute respiratory syndrome coronavirus 2; viral replication, inhibitor; Caco-2; replicon).
The IC50 of `COc1ncc(-c2cn([C@@H]3O[C@](F)(CO)[C@@H](O)[C@H]3O)cn2)c(OC)n1` is reported as greater than 100 µM (Severe acute respiratory syndrome coronavirus 2; viral replication, inhibitor; A549-ACE2; 24 h).
`N.N.[Cl][Pt][Cl]` gave an inhibition of 97% (NALM-6; cell growth or viability, ATP luminescence; 10 µM, 72 h).
